This passage reports inhibition results from ChEMBL document CHEMBL4837248, “Discovery and SAR Evolution of Pyrazole Azabicyclo[3.2.1]octane Sulfonamides as a Novel Class of Non-Covalent N-Acylethanolamine-Hydrolyzing Acid Amidase (NAAA) Inhibitors for Oral Administration” (J Med Chem, 2021).

What all share (type): cell-based
In experiment [1] the target is T1, N-acylethanolamine-hydrolyzing acid amidase (Homo sapiens) (UniProt Q02083).
T1 sequence (whole entry): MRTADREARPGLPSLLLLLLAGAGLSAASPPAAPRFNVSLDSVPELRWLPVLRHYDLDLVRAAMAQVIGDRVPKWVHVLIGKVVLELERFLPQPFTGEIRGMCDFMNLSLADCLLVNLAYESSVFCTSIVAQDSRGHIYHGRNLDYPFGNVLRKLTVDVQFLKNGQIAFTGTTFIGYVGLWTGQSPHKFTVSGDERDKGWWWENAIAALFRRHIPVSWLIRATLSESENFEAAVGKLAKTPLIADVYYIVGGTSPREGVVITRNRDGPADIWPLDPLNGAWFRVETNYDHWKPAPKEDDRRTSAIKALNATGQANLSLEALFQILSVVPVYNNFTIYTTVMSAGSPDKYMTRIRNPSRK
The experiment is described as follows: Inhibition of recombinant human NAAA expressed in HEK293 cells using PAMCA as fluorogenic substrate at 50 uM preincubated for 30 mins followed by substrate addition and measured after 50 mins by fluorescence assay relative to control. In short, it runs like this:
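Lysosomal-type enzyme-enriched lysate from HEK-293 cells stably expressing human NAAA (4 μg protein), preincubated 30 min with compound or 5% DMSO in 100 mM citrate/phosphate pH 4.5 with 3.0 mM DTT, 0.1% NP40, 0.05% BSA, 150 mM NaCl. Reaction started with PAMCA substrate (2 μM), run 50 min at 37 °C. Fluorescence read at ex 355/em 460 nm against enzyme-free background.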

In experiment [2] the target is T1, N-acylethanolamine-hydrolyzing acid amidase (Homo sapiens). The experiment is described as follows: Inhibition of ARN14686 probe binding to human NAAA expressed in HEK293 cells preincubated for 2 hrs followed by ARN14686 probe addition and measured after 15 mins by fluorescence assay. The settings on record: time 135.0 min. In short, it runs like this:
(§1)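 Lysosomal enrichment (0.5 mg/mL) from HEK293 cells overexpressing human NAAA was preincubated 2 h at 37 °C with compound at a final 20 μM (2% DMSO); DMSO-only controls were included. ARN14686 probe (20 μM) was then added at 37 °C for 15 min or 4 h. An Alexa Fluor 545 azide was attached by CuSO4/TCEP/TBTA click chemistry (2 h, 25 °C). Read-out was SDS-PAGE in-gel fluorescence at 532 nm, with Coomassie loading control.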

For experiment [3] the target is unchanged. The experiment is described as follows: Inhibition of ARN14686 probe binding to human NAAA expressed in HEK293 cells preincubated for 2 hrs followed by ARN14686 probe addition and measured after 4 hrs by fluorescence assay. The conditions noted are these: time 6.0 hrs. In a few lines: as §1

Active and inactive are the calls of the source. The calls are words filed in the database; no cut-off is given here.

For `O=S(=O)(c1cn[nH]c1)N1CCC(Oc2cnccn2)CC1`, the inhibition (usually the relative decrease from the control value, in per cent) in experiment [1] is less than 10%.
Still for that read-out and setting: with `COc1n[nH]c(C)c1S(=O)(=O)N1CCC(Oc2cnccn2)CC1` the figure was less than 10%; with `Cc1nn(C)c(C)c1S(=O)(=O)N1CCC(Oc2cnccn2)CC1`, less than 10%.
Take `CCOCc1cnc(O[C@H]2C[C@H]3CC[C@@H](C2)N3S(=O)(=O)c2c(C)n[nH]c2C)cn1`: the inhibition entry in experiment [2] is “Active”. Further, the inhibition result in experiment [3] is “inactive”.
For the molecule `Cc1n[nH]cc1S(=O)(=O)N1CCC(Oc2cnccn2)CC1`, in experiment [1], the inhibition is less than 10%.
Still for that read-out and setting: with `Cc1n[nH]c(C)c1S(=O)(=O)N[C@H]1CC[C@H](Oc2cnccn2)CC1` the figure was less than 10%.
Same read-out and setting: next, `Cc1n[nH]c(C)c1S(=O)(=O)N1CCC(Cc2cnccn2)CC1`: less than 10%; `Cc1n[nH]c(C)c1S(=O)(=O)N1CCC(c2cnccn2)CC1`: less than 10%; `Cc1n[nH]c(C)c1C(=O)N1CCC(Oc2cnccn2)CC1`: less than 10%.
Still for that read-out and setting: with `Cc1noc(C)c1S(=O)(=O)N1CCC(Oc2cnccn2)CC1` the figure was less than 10%; with `Cc1cnn(C)c1S(=O)(=O)N1CCC(Oc2cnccn2)CC1`, less than 10%; with `Cc1n[nH]c(C)c1S(=O)(=O)N1[C@@H]2CC[C@H]1C[C@H](Oc1cnccn1)C2`, less than 10%.
Turning to `Cc1n[nH]c(C)c1S(=O)(=O)N1CC(Oc2cnccn2)C1`, the inhibition in experiment [1] is less than 10%.
Consider `Cc1n[nH]c(C)c1S(=O)(=O)N1CCC(Nc2cnccn2)CC1`, for which the inhibition in experiment [1] was less than 10%.
On the same count and under the same terms, next, `Cc1n[nH]c(C)c1S(=O)(=O)N1C[C@H]2CCC[C@@H](C1)[C@H]2Oc1cnccn1`: less than 10%.
